This is an account of results in paper PMC5330449 (ACS sustainable chemistry & engineering, 2015).

In series [1] the test system is Raw 264.7 macrophages stimulated with LPS. Kind of series: Inhibition of LPS-induced NO production in macrophages. The following applies: 100 μM and 50 μM, pre-treated 1 hour, LPS 1 μg.mL^-1. Type of series: cell-based, mouse.
Series [2] can be described thus: Thermogravimetric analysis. Type of series: physicochemical. The conditions noted are these: TGA onset, nitrogen atmosphere, 10 °C.min^-1.
The next series deals with HaCaT cells. Kind of series: Cytotoxicity, resazurin metabolic conversion, HaCaT. Type of series: cell-based, human. Put shortly: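 HaCaT keratinocytes were grown in high-glucose DMEM with 4 mM glutamine, 10% heat-inactivated FBS and penicillin/streptomycin at 37 °C under 5% CO2. After 24 h attachment in 96-well plates, cells were exposed for 24 h to test compound (1–5000 µM) in full medium. Resazurin (10% v/v) was present for the final 2 h. Absorbance was read at 570/600 nm and normalised to untreated cells. EC50 came from a logistic least-squares fit of three independent experiments run in triplicate.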
A general note: The colour change of resazurin is a common sign of viable cells or microbes.

Series [3] can be described thus: Water solubility from saturated aqueous solution, UV quantification. Type of series: physicochemical. The conditions noted are these: 25 °C, pure water; for solubility at 72 h: water, thermodynamic from solid.
The next series concerns Raw 264.7 cells. The experiment in a line: Cytotoxicity, resazurin metabolic conversion, Raw 264.7. Type of series: cell-based, mouse. The following applies: for EC50: read-out: EC50, 50% decrease in cell viability. The gist of the method:
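Mouse Raw 264.7 macrophages were kept in IMDM with 10% non-inactivated FBS and penicillin/streptomycin at 37 °C, 5% CO2. After 24 h attachment, cells received test compound at 1–5000 µM in full medium for 24 h. Resazurin (10% v/v) was added for the last 1 h, and resorufin absorbance was read at 570/600 nm relative to untreated cells. EC50 was fitted by non-linear least squares to a logistic model, from three independent experiments in triplicate.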

The nature of series [4]: DPPH radical scavenging assay. The conditions noted are these: for DPPH radical scavenging (antioxidant) activity, in words: 30, 90 and 120 minutes of exposure to DPPH; for DPPH scavenging IC50: tested up to 1 mg.mL^-1, IC50 impossible to determine. Put shortly:
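DPPH (250 µL of 0.91 mmol/L in methanol) was combined with 20–80 µL of a test compound stock and made up to 4 mL with methanol. Samples stood in the dark at room temperature for 30, 90 and 120 min before absorbance was read at 517 nm. Controls were DPPH without compound and ascorbic acid as positive control. Activity = (A0−A1)/A0×100, and IC50 came from scavenging-versus-concentration fits, in triplicate.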
(The DPPH test is a chemical assay of radical scavenging.)

The subject of a further series is Vibrio fischeri. The experiment in a line: Standard Microtox liquid-phase assay. Type of series: cell-based, Vibrio fischeri (strain NRRL B-11177). The conditions noted are these: for EC50, luminescence inhibition: 30 min of exposure, 15 °C, Passino's classification; for Ecotoxicity rank among the cholinium-based salts: EC50 in mmol.L^-1, Figure 2. The gist of the method: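 Vibrio fischeri NRRL B-11177 was tested by the standard 81.9% liquid-phase protocol at 15 °C. Aqueous dilutions (0–81.9 wt% of stock) were used, with stock concentration corrected for water content by Karl Fischer titration. Luminescence was read after 5, 15 and 30 min and compared with a blank. EC50 and 95% confidence intervals were fitted to a logistic equation by non-linear least squares.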

The conditions of series [5]: cited from earlier work.
The conditions of series [6]: 25 °C; ref Queimada et al. 39; cited from earlier work.
The mark [7] stands for this setting: read-out: EC50, 50% decrease in cell viability, 24 hours of exposure.
The mark [8] stands for this setting: Raw 264.7, 24 hours of exposure.
The mark [9] stands for this setting: Homo sapiens, 24 h, read-out: EC50, 50% decrease in cell viability.

The structures appear in SMILES notation. ≈ marks a conversion by molar mass, not a printed value. Read-outs that look alike come from different tables or passages of the source. Marks after values point to notes of the source that are not given here. Some results are limits rather than exact numbers.

The EC50 is the concentration needed to bring the measured effect to its halfway point. As a reminder, the solubility is the concentration that dissolves in the medium under given conditions. A low value points to a poorly soluble substance.

Take `C[N+](C)(C)CCO.C[N+](C)(C)CCO.O=c1oc2c(O)c([O-])cc3c(=O)oc4c(O)c([O-])cc1c4c23` [[Chol]2[Ell], di((2-hydroxyethyl)trimethylammonium) 3,8-dihydroxy-5,10-dioxo-5,10-dihydrochromeno[5,4,3-cde]chromene-2,7-bis(olate)]: the “Effect on LPS-induced NO production” value in series [1] was “significantly inhibit the LPS-induced NO increase”. Besides, the “Temperature of decomposition (Td)” value in [2] is 265 ºC; in series [2] (listed as [Chol]2 [Ell]) it was 265.0 ºC. Further, the “Cell viability at maximum concentration achieved” value in the series with HaCaT cells (125 µM) was “not observed a decrease in the cell viability”; with Raw 264.7 cells (125 µM, Raw 264.7), “not observed a decrease in the cell viability”. Besides, the “Water solubility ± std” value in [3] worked out at 622.97 ± 36.98 mM. Also, the “DPPH radical scavenging (antioxidant) activity, in words” value in series [4] is recorded as “highest antioxidant activity”.
As for `O=C(O)/C=C/c1ccc(O)c(O)c1` [[Chol][Caf], (2-hydroxyethyl) trimethylammonium (E)-3-(3,4-dihydroxyphenyl)acrylate], the EC50 in the series on HaCaT cells (setting [7]) stood at 1790 µM; with Raw 264.7 cells (setting [8]), 2340 µM.
For the molecule `COc1cc(C(=O)[O-])ccc1O.C[N+](C)(C)CCO` [[Chol][Van], (2-hydroxyethyl) trimethylammonium 4-hydroxy-3-methoxybenzoate], the “EC50, luminescence inhibition” value in the series on Vibrio fischeri is greater than 1000 µg/mL. Moreover, the “Temperature of decomposition (Td)” value in [2] is reported as 186.8 ºC. The “DPPH radical scavenging (antioxidant) activity, in words” value in series [4] is “significantly higher DPPH radical scavenging activity than vanillic acid”.
As to `C[N+](C)(C)CCO.[Cl-]` [cholinium chloride, Cholinium chloride], in series [5], the Decomposition temperature entry is listed as “circa 305 ºC”.
For `O=C(O)c1cc(O)c(O)c(O)c1` [gallic acid, 3,4,5-trihydroxybenzoic acid, reference compound], the “Effect on LPS-induced NO production” value in [1] was “neither [Chol][Gal] nor gallic acid decrease the LPS-induced NO production”. Also, in [2], the “Temperature of decomposition (Td)” value was 262.5 ºC. Moreover, the 50% effective concentration (EC50) was determined as 267 µM in the series on HaCaT cells (setting [9]) and 591 µM in the series on Raw 264.7 cells (Mus musculus, RAW264.7, 24 h). In addition, the solubility at 72 h in series [3] was 71.3 ± 2.7 mM (≈ 12100 µg/mL).
On to `C[N+](C)(C)CCO.O=C([O-])c1cc(O)c(O)c(O)c1` [[Chol][Gal], (2-hydroxyethyl) trimethylammonium 3,4,5-trihydroxybenzoate], for which, in [1], the “Effect on LPS-induced NO production” value is “neither [Chol][Gal] nor gallic acid decrease the LPS-induced NO production”. Besides, in the series on Vibrio fischeri, the “EC50, luminescence inhibition” value is greater than 1000 µg/mL and the “Ecotoxicity rank among the cholinium-based salts” value is given as “less toxic”. Further, the “Temperature of decomposition (Td)” value in series [2] is listed as 185.3 ºC. Also, the “Water solubility ± std” value in [3] is 2402.27 ± 6.09 mM.
`O=C(O)/C=C/c1ccc(O)c(O)c1` [caffeic acid, reference compound]: the EC50 with HaCaT cells (setting [9]) came out at 1800 µM; in the series on Raw 264.7 cells (Mus musculus, RAW264.7, 24 h), 2000 µM. Further, the concentration in solution in series [3] (solubility at 72 h) was 3.84 ± 0.04 mM (≈ 692 µg/mL).
`O=c1oc2c(O)c(O)cc3c(=O)oc4c(O)c(O)cc1c4c23` [ellagic acid, reference compound]: the “Temperature of decomposition (Td)” value in [2] is 472.6 ºC. Also, in series [6], the “Water solubility ± std” value is recorded as 1.26E-02 ± 3.31E-04 ^b mmol.L^-1.
On to `COc1cc(C(=O)O)ccc1O` [vanillic acid, reference compound], for which, in series [2], the “Temperature of decomposition (Td)” value is 233.7 ºC.
As to `COc1cc(C(=O)[O-])cc(OC)c1O.C[N+](C)(C)CCO` [[Chol][Syr], (2-hydroxyethyl) trimethylammonium 4-hydroxy-3,5-dimethoxybenzoate], the “Temperature of decomposition (Td)” value in series [2] is 178.9 ºC. Besides, the “Water solubility ± std” value in series [3] was 2793.71 ± 17.98 mM.
As to `C[N+](C)(C)CCO.O=C([O-])/C=C/c1ccc(O)c(O)c1` [[Chol][Caf], (2-hydroxyethyl) trimethylammonium (E)-3-(3,4-dihydroxyphenyl)acrylate], the “Effect on LPS-induced NO production” value in series [1] is “significantly inhibit the LPS-induced NO increase”.
As to `O=C(O)c1cc(O)c(O)c(O)c1` [[Chol][Gal], (2-hydroxyethyl) trimethylammonium 3,4,5-trihydroxybenzoate], the figures for the EC50 in the series on HaCaT cells (setting [7]) and in the series on Raw 264.7 cells (setting [8]) were 304 µM and 836 µM, respectively.
Regarding `O=C(O)c1ccccc1O` [salicylic acid, reference compound], the “Temperature of decomposition (Td)” value in series [2] is 183.9 ºC. Moreover, the “DPPH scavenging IC50” value in [4] was greater than 1000 µg/mL.
Consider `C[N+](C)(C)CCO.O=C([O-])c1ccccc1O` [[Chol][Sal], (2-hydroxyethyl) trimethylammonium 2-hydroxybenzoate, reference compound], for which the “Ecotoxicity rank among the cholinium-based salts” value in the series with Vibrio fischeri is on record as “most toxic”. The “Temperature of decomposition (Td)” value in series [2] was 226.0 ºC. Besides, in [3], the “Water solubility ± std” value was “Completely miscible”. Also, in series [4], the “DPPH scavenging IC50” value was greater than 1000 µg/mL.
